The source of these data is ChEMBL document CHEMBL1817630, “Stereostructure-based differences in the interactions of cardiotoxic local anesthetics with cholesterol-containing biomimetic membranes” (Bioorg Med Chem, 2011).

Calls of active or inactive are those of the source. No cut-off for these calls is given here.

The test system of data set [1] is Lipid bilayer. Put plainly: Binding affinity to DPH-labeled liposomal membrane containing 20 mol% cardiolipin 40 mol% cholesterol assessed as increase in membrane fluidity by measuring decrease in DPH fluorescence polarization at 200 uM after 5 mins by spectrofluorometry. In outline:
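DPH-labeled liposomes made by ethanol injection (10 mM total lipid, 50 uM DPH in the injected stock) into 10 mM HEPES pH 7.4 with 125 mM NaCl and 25 mM KCl. Membranes held 0 or 20 mol% cardiolipin, with or without 40 mol% cholesterol, and POPC/POPE/POPS/POPI/SM at 25:16:3:3:3. Drug was added at 200 uM final in 0.5% DMSO, incubated 37 °C for 5 min, and DPH polarization read. Results are % change vs DMSO control, mean ± SEM, n=7.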

Data set [2] has as its system Lipid bilayer. Nature of the data set: Binding affinity to DPH-labeled liposomal membrane without cholesterol assessed as increase in membrane fluidity by measuring decrease in DPH fluorescence polarization after 5 mins by spectrofluorometry. In outline:
(§1)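 Fresh DPH-labeled liposomes (ethanol injection into HEPES pH 7.4 with NaCl/KCl) contained 0–45 mol% cholesterol, with the remaining lipids POPC/POPE/CL/POPS/POPI/SM at 25:16:10:3:3:3. Enantiomer pairs were tested on the same day. Each was given at 200 uM final with DMSO at 0.5% v/v, and vehicle controls matched. After 5 min at 37 °C, DPH fluorescence polarization was measured. Values are % polarization change relative to control, mean ± SEM, n=7.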
In general terms: In fluorescence polarisation assays a small probe gives low polarisation when free and higher when bound to something large.

Data set [3] relates to Lipid bilayer. Put plainly: Binding affinity to DPH-labeled liposomal membrane containing 40 mol% cholesterol assessed as increase in membrane fluidity by measuring decrease in DPH fluorescence polarization at 200 uM after 5 mins by spectrofluorometry. In outline:
as §1

Data set [4] concerns Lipid bilayer. Put plainly: Increase in membrane fluidity in DPH-labeled liposomal membrane containing 20 mol% cardiolipin 40 mol% cholesterol assessed as change in DPH fluorescence polarization at 200 uM after 5 mins by spectrofluorometry relative to liposome without cardiolipin.
The test system of data set [5] is Lipid bilayer. Put plainly: Binding affinity to DPH-labeled liposomal membrane containing 5 to 45 mol% cholesterol assessed as increase in membrane fluidity by measuring decrease in DPH fluorescence polarization after 5 mins by spectrofluorometry. In outline: as §1
Data set [6] is filed under the species Canis familiaris. Nature of the data set: Cardiotoxicity in dog assessed as total plasma concentration causing cardiovascular collapse measured after 20 mins. The format is toxicity, organism-based, Canis lupus familiaris.
For data set [7], the species on record is Canis familiaris. Nature of the data set: Cardiotoxicity in dog assessed as free plasma concentration causing cardiovascular collapse measured after 20 mins. The format is toxicity, organism-based, Canis lupus familiaris.
The test system of data set [8] is Lipid bilayer. Put plainly: Increase in membrane fluidity in DPH-labeled liposomal membrane containing 40 mol% cholesterol assessed as change in DPH fluorescence polarization at 200 uM after 5 mins by spectrofluorometry relative to control. It is filed as cell membranes. In outline:
as §1

For `CCCCN1CCCC[C@@H]1C(=O)Nc1c(C)cccc1C`, the outcome in the data set on Lipid bilayer [1], in the data set on Lipid bilayer [2], in the data set with Lipid bilayer [3] and with Lipid bilayer [5] was Active. The fold change (FC) with Lipid bilayer [4] was 3.7.
Consider `CCCCN1CCCCC1C(=O)Nc1c(C)cccc1C` (racemic) [BUPIVACAINE], for which the Activity came to 39 µM in the data set listed under Canis familiaris [6] and 10 µM in the data set listed under Canis familiaris [7]. The result in the data set with Lipid bilayer [1], with Lipid bilayer [2], in the data set with Lipid bilayer [3] and in the data set on Lipid bilayer [5] was Active. The fold change (FC) with Lipid bilayer [8] was 1.7.
As to `CCCCN1CCCC[C@H]1C(=O)Nc1c(C)cccc1C` [LEVOBUPIVACAINE], the Activity worked out at 49 µM in the data set listed under Canis familiaris [6] and 17 µM in the data set filed under Canis familiaris [7]. Besides, the outcome in the data set on Lipid bilayer [1], in the data set on Lipid bilayer [2] and with Lipid bilayer [3] was Active. Further, the fold change (FC) in the data set with Lipid bilayer [4] turned out to be 3.7; in the data set with Lipid bilayer [8], 1.4.
Consider `CCCN1CCCC[C@H]1C(=O)Nc1c(C)cccc1C` [ROPIVACAINE], for which the Activity in the data set filed under Canis familiaris [6] was 64 µM; in the data set filed under Canis familiaris [7], 36 µM. The fold change (FC) in the data set with Lipid bilayer [8] was found to be 1.
